Experimental data collected from several papers.
Protocols differ between the studies behind these lines.
Target: Amine oxidase [flavin-containing] A (MAOA, Homo sapiens, UniProt P21397)
Observed: enzyme activity
Mode: inhibitor
Residues used in one study (P21397 1-527): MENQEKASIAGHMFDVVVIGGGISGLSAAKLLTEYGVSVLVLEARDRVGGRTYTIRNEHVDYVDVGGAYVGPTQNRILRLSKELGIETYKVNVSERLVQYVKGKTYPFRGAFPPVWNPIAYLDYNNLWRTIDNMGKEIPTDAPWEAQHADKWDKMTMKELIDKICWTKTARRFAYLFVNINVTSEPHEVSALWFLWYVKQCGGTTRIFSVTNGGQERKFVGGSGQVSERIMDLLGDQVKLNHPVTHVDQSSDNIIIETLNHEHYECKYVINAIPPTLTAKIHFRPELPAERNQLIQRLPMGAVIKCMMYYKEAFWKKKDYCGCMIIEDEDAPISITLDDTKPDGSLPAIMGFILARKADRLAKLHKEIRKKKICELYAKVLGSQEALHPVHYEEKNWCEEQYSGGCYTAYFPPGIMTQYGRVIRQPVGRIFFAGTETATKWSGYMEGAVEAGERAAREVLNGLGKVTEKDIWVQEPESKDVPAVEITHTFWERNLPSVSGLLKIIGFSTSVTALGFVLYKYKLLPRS

CN1CCN(C(=O)CN[C@@H]2C[C@H]2c2ccc(OCc3ccccc3)cc2)CC1 — IC50 (luciferase): 0.51 µM
C#CCOc1ccc(/C=C/C(=O)N2CCc3ccccc3C2)cc1OC — IC50 (fluorescence): 64 µM
COC(=O)c1ccc(C(=O)OC)c(NC(=O)c2cc(Cl)ccc2O)c1 — IC50: > 5 µM
O=C(O)c1cc(O)c2c(c1)C(=O)c1cc(O)cc(O)c1C2=O — IC50: 47.1 µM
O=c1c(O)c(-c2ccc(O)c(O)c2)oc2cc(O)ccc12 — IC50: 4.62 µM
COc1ccc(/C=C/C(=O)N2CCC(Cc3ccccc3)CC2)cc1OC — IC50 (fluorescence): 66.1 µM
O=C1C[C@@H](c2ccc(O)cc2)Oc2cc(O)cc(O)c21 — IC50: 8.64 µM
c1cc2c(cc1C1CCCCC1)c1c3n2CCNC3CCC1 (centres unmarked) — Ki (pH 7.5): 5.3 µM
O=C1c2c(O)cc(O)cc2O[C@H](c2ccc(O)cc2)[C@H]1O — IC50: 14.6 µM
O=C(Nc1ccc([N+](=O)[O-])cc1Cl)c1cc2ccccc2o1 — IC50: 0.293 µM
COc1cc(/C=C/C(=O)N2CCc3ccccc3C2)ccc1OC1CCCCC1 — IC50 (fluorescence): 65.3 µM
